From the array DNA melting data of Ke et al. (doi:10.1101/2024.01.08.574731) come the findings set out here.

The nature of data set [1]: folding enthalpy; higher = less favourable; fluorescence melt of hairpins on a sequencing array, two-state fit. The note with it: sodium 0.088 M. Put shortly:
(§1)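 Melting temperature and folding enthalpy were obtained by bootstrapped two-state fitting. Fits used Cy3 fluorescence of library hairpins with annealed Cy3 and quencher oligos on a sequenced MiSeq flow cell, imaged in 50 mM Na-HEPES pH 8.0, 25 mM NaCl in 2.5 °C steps up to 60 °C and normalised to pre-quench Cy3 and control constructs. Four replicates were combined by inverse-variance weighting, and fitted temperatures were raised by 9.35 °C to match UV melts.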

Data set [2] is described as follows: melting temperature; fluorescence melt of hairpins on a sequencing array, two-state fit, raised by 9.35 °C to match UV melts. The settings on record: sodium 0.088 M. Put shortly:
as §1

As to GCCAGTGGAAACACTGAC (.(((((....))))).), the folding enthalpy in data set [1] was -15.8 kcal/mol. Besides, in data set [2], the Tm amounted to 46.1 °C.
In the same order, the values of GCCATACGAAAGTACGGC (((.(((....))).))) are -37 kcal/mol and 51.5 °C.
Take GCCATAGGAAACTGTGGC ((((.((....)).)))): in data set [1], the folding enthalpy was -39.1 kcal/mol. Moreover, in data set [2], the Tm was determined as 52.2 °C.
Taken in the same sequence, the figures for GCCATATCGAAAGATGGC (((..(((....)))))) were -34.6 kcal/mol and 48.2 °C.
In the same order, the values of GCCATCCGAAAGGAAGGC (((.(((....))).))) are -31.3 kcal/mol and 57.9 °C.
Taken in the same sequence, the figures for GCCATCGAAAGATCCGGC ((((((....)))..))) were -19.6 kcal/mol and 33.2 °C.
Turning to GCCATCGAAAGATTCGGC ((((((....)))..))), in data set [1], the folding enthalpy is -21 kcal/mol. In addition, in data set [2], the Tm is 36.9 °C.
In the same order, the values of GCCATCGAAAGATTGGGC ((((((....)))..))) are -26.8 kcal/mol and 44.1 °C.
Taken in the same sequence, the figures for GCCATCTCGAAAGAGGGC (((..(((....)))))) were -35.2 kcal/mol and 48.9 °C.
For GCCATGCGAAAGCAACGC ((..(((....)))..)), in data set [1], the folding enthalpy is -8.26 kcal/mol. In addition, the Tm in data set [2] is 29 °C.
Taken in the same sequence, the figures for GCCATGCGAAAGCACGGC (((.(((....))).))) were -49.1 kcal/mol and 56.9 °C.
In the same order, the values of GCCATGCGAAAGCGAGGC (((..((....))..))) are -21.6 kcal/mol and 60 °C.
In the same order, the values of GCCATGCGAAAGCTCGGC (((..((....))..))) are -23.6 kcal/mol and 52.5 °C.
Turning to GCCATGCGAAAGCTGGGC (((..((....))..))), the folding enthalpy in data set [1] was -26.4 kcal/mol. The Tm in data set [2] was determined as 62.6 °C.
Taken in the same sequence, the figures for GCCATGCGAAAGCTTTGC ((.(.((....)).).)) were -11.7 kcal/mol and 36.1 °C.
For the sequence GCCATGGGAAACCACGGC (((.(((....))).))), the folding enthalpy in data set [1] is -36.5 kcal/mol. For the same sequence, the Tm in data set [2] is 47.7 °C.
Taken in the same sequence, the figures for GCCATGGGAAACTATGGC (((((.(....).))))) were -37.4 kcal/mol and 52.5 °C.
Taken in the same sequence, the figures for GCCATTACGAAAGTAGGC (((..(((....)))))) were -25.6 kcal/mol and 42.2 °C.
Taken in the same sequence, the figures for GCCATTGGAAACAATGAC (.(((((....))))).) were -19.1 kcal/mol and 38.8 °C.
As to GCCCAACGAAAGTTAGGC (((.(((....))).))), the folding enthalpy in data set [1] is -34.3 kcal/mol. Moreover, the Tm in data set [2] turned out to be 48.7 °C.
As for GCCCACCCGAAAGGGGGC (((..(((....)))))), the folding enthalpy in data set [1] is -17.6 kcal/mol. Moreover, the Tm in data set [2] was 58.4 °C.
Taken in the same sequence, the figures for GCCCACGAAAGTGAGGC ((((((....))).))) were -31.1 kcal/mol and 64 °C.
In the same order, the values of GCCCACGAAAGTGAGGGC ((((((....)))..))) are -28.2 kcal/mol and 59.9 °C.
In the case of GCCCACTCGAAAGAGGGC (((..(((....)))))), in data set [1], the folding enthalpy was -22.5 kcal/mol. Besides, in data set [2], the Tm came out at 50.6 °C.
Taken in the same sequence, the figures for GCCCAGCGAAAGCAGTGC ((.(.((....)).).)) were -13.3 kcal/mol and 34.7 °C.
For GCCCAGCGAAAGCCAGGC (((..((....))..))), the folding enthalpy in data set [1] is -20.6 kcal/mol. For the same sequence, the Tm in data set [2] was 55.2 °C.
Taken in the same sequence, the figures for GCCCAGCGAAAGCCTGGC (((..((....))..))) were -13 kcal/mol and 56.1 °C.
In the same order, the values of GCCCAGCGAAAGCTACGC ((..(((....)))..)) are -5.73 kcal/mol and 30.2 °C.
Taken in the same sequence, the figures for GCCCAGCGAAAGCTGAGC ((.((((....)))).)) were -15.2 kcal/mol and 63.3 °C.
For GCCCAGCGAAAGCTGCGC ((.((((....)))).)), the folding enthalpy in data set [1] is -17.1 kcal/mol. In addition, the Tm in data set [2] is 59 °C.
With GCCCAGCGAAAGCTGGC (((.(((....)))))), the folding enthalpy in data set [1] was -9.03 kcal/mol. For the same sequence, in data set [2], the Tm was found to be 61 °C.
Taken in the same sequence, the figures for GCCCAGGGAAACCTGAGC ((.((((....)))).)) were -19.2 kcal/mol and 45.5 °C.
On to GCCCATCGAAAGATAGGC (((.(((....))).))), for which the folding enthalpy in data set [1] is -30.5 kcal/mol. Besides, in data set [2], the Tm amounted to 47.2 °C.
Consider GCCCCACCGAAAGGTGGC (((..(((....)))))), for which the folding enthalpy in data set [1] is -4.81 kcal/mol. For the same sequence, the Tm in data set [2] was found to be 40.7 °C.
With GCCCCAGGAAACCGGGAC (.(((.(....).))).), the folding enthalpy in data set [1] is -16.3 kcal/mol. The Tm in data set [2] was 31.1 °C.
In the same order, the values of GCCCCAGGAAACTGAGGC (((.(((....))).))) are -33.5 kcal/mol and 47.5 °C.
In the same order, the values of GCCCCCACGAAAGTGGGC (((..(((....)))))) are -5.47 kcal/mol and 38.6 °C.
